# Assay results taken from ChEMBL document CHEMBL4033778, “Species-Selective Pyrimidineamine Inhibitors of Trypanosoma brucei S-Adenosylmethionine Decarboxylase” (J Med Chem, 2018).
# Calls of active or inactive are those of the source. The calls are words filed in the database; no cut-off is given here.
# How the values were obtained:
# [1] = target: T1, S-adenosylmethionine decarboxylase proenzyme (Homo sapiens, UniProt P17707); assay: Inhibition of recombinant human N-terminal His6-tagged AdoMetDC expressed in Escherichia coli BL21/DE3 cells at pH 7.2 by RapidFire-MS-based enzyme activity assay
# T1 sequence (P17707 whole entry): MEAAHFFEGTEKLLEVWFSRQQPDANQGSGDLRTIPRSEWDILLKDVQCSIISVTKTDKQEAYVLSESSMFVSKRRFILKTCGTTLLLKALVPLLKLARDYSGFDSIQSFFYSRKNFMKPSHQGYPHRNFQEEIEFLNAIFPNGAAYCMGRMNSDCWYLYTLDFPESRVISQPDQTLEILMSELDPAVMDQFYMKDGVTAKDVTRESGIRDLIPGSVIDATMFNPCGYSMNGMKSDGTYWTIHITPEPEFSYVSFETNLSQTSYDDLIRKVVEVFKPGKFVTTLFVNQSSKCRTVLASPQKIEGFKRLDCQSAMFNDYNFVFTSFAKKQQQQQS
# [2] = Inhibition of recombinant Trypanosoma brucei N-terminal His6-tagged AdoMetDC/prozyme hetrodimer expressed in Escherichia coli BL21/DE3 cells at pH 7.2 by RapidFire-MS-based enzyme activity assay
# [3] = test system: Trypanosoma brucei brucei; assay: Antitrypanosomal activity against blood stream form Trypanosoma brucei brucei Lister 427 at 25 uM after 48 hrs by CellTiter-Glo assay; format: functional
# Method in brief: (§1)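 Bloodstream-form parasites grown in HMI-19 with fetal bovine serum, exposed 48 h to a 3-fold serial dilution (0.0038–25 μM or 0.015–100 μM final; 0.1% DMSO vehicle). Cell density read by ATP bioluminescence (CellTiter-Glo). Triplicate; EC50 from normalized response vs log concentration fit, bottom fixed at 0, Hill slope fixed at –8 when curve steepness gave ambiguous fit. Percent inhibition given at top concentration when <50%.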
# [4] = target: T2, S-adenosylmethionine decarboxylase proenzyme (Trypanosoma brucei brucei) (UniProt P50244); assay: Inhibition of AdoMetDC in bloodstream form Trypanosoma brucei brucei Lister 427 assessed as increase in prozyme level at 1.5 times EC50 after 24 hrs by Western blot method
# T2 sequence (whole entry): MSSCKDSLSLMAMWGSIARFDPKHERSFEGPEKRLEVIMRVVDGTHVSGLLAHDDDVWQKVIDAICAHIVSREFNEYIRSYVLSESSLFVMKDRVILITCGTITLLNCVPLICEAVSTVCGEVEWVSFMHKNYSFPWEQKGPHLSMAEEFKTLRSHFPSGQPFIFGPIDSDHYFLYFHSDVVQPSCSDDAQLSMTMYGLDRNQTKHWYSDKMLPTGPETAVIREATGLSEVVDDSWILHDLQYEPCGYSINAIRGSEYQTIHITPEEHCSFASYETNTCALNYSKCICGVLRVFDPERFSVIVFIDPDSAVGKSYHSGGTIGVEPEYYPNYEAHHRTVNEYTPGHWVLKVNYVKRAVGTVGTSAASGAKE
# [5] = Inhibition of recombinant Trypanosoma brucei N-terminal His6-tagged AdoMetDC/prozyme hetrodimer expressed in Escherichia coli BL21/DE3 cells at pH 6.8 by RapidFire-MS-based enzyme activity assay
# [6] = Inhibition of recombinant Trypanosoma brucei N-terminal His6-tagged AdoMetDC/prozyme hetrodimer expressed in Escherichia coli BL21/DE3 cells at pH 7.7 by RapidFire-MS-based enzyme activity assay
# Trypanosoma brucei [7] = assay: Ratio of IC50 for recombinant Trypanosoma brucei N-terminal His6-tagged AdoMetDC/prozyme hetrodimer expressed in Escherichia coli BL21/DE3 cells at pH 7.7 to IC50 for recombinant Trypanosoma brucei N-terminal His6-tagged AdoMetDC/prozyme hetrodimer expressed in Escherichia coli BL21/DE3 cells at pH 6.8
# human MDR1 (P-gp) = assay: Apparent permeability from basolateral side to apical side in MDCK2 harboring human MDR1 cells in absence of Pgp inhibitor GF120918 at 10 to 20 uM after 60 mins by LC-MS/MS method; format: ADME, cell-based, Canis lupus familiaris, MDCK-II; conditions: dog, MDCK-MDR1
# Method in brief: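 MDCKII-hMDR1 monolayer permeability measured with or without Pgp inhibitor GF120918.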
# Trypanosoma brucei [8] = assay: (§2) Reversible inhibition of recombinant Trypanosoma brucei N-terminal His6-tagged AdoMetDC/prozyme hetrodimer expressed in Escherichia coli BL21/DE3 cells using S-adenosyl-L-methionine as substrate preincubated for 30 mins followed by 100 fold dilution and substrate addition measured every 5 mins by RapidFire-mass spectrometry
# [9] = as §2, with “Competitive” for “Reversible”, “by” for “by 100 fold dilution and”, “double-reciprocal Lineweaver-Burk plot analysis” for “RapidFire-mass spectrometry”
# [10] = target: T3, S-adenosylmethionine decarboxylase proenzyme (Homo sapiens) (UniProt P17707); assay: Inhibition of recombinant human N-terminal His6-tagged AdoMetDC expressed in Escherichia coli BL21/DE3 cells at 180 uM at pH 7.2 by RapidFire-MS-based enzyme activity assay
# T3 sequence (whole entry): T1 sequence (P17707 whole entry)
# Liver [11] = assay: Metabolic stability in CD-1 mouse pooled liver microsomes at 1 uM in presence of NADPH measured up to 30 mins by LC-MS/MS method; format: ADME, microsome; conditions: 0.5 h
# Liver [12] = assay: Metabolic stability in mixed gender human pooled liver microsomes at 1 uM in presence of NADPH measured up to 30 mins by LC-MS/MS method; format: ADME, microsome; conditions: 0.5 h
# [13] = target: T3, S-adenosylmethionine decarboxylase proenzyme (Homo sapiens); assay: Inhibition of recombinant human N-terminal His6-tagged AdoMetDC expressed in Escherichia coli BL21/DE3 cells at 63 uM at pH 7.2 by RapidFire-MS-based enzyme activity assay
# Trypanosoma brucei [14] = assay: Inhibition of recombinant Trypanosoma brucei N-terminal His6-tagged AdoMetDC/prozyme hetrodimer expressed in Escherichia coli BL21/DE3 cells at 63 uM at pH 7.2 by RapidFire-MS-based enzyme activity assay
# Method in brief: (§3)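 Steady-state decarboxylation of S-adenosyl-L-methionine by purified TbAdoMetDC/prozyme at pH 7.2; decarboxylated AdoMet product read by RapidFire–MS. Inhibitor added from DMSO to 2% final DMSO. Percent inhibition reported at the top tested concentration when mean inhibition stayed below 50%; triplicate.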
# Trypanosoma brucei [15] = assay: Inhibition of recombinant Trypanosoma brucei N-terminal His6-tagged AdoMetDC/prozyme hetrodimer expressed in Escherichia coli BL21/DE3 cells at 21 uM at pH 7.2 by RapidFire-MS-based enzyme activity assay; method in brief: as §3
# [16] = Selectivity ratio of IC50 for recombinant human N-terminal His6-tagged AdoMetDC expressed in Escherichia coli BL21/DE3 cells to IC50 for recombinant Trypanosoma brucei N-terminal His6-tagged AdoMetDC/prozyme hetrodimer expressed in Escherichia coli BL21/DE3 cells
# Method in brief: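 Both enzymes assayed at pH 7.2 by RapidFire–MS, monitoring decarboxylated AdoMet. Inhibitor run as a 3-fold dilution series from 0.01 to 180 μM final, with 2% DMSO final. Data normalized to 0.5 μM Genz-644131 as full inhibition. IC50 fitted with bottom fixed at 0 and Hill slope fixed at −1, triplicate. Ratio is human IC50 over parasite IC50.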
# Trypanosoma brucei [17] = assay: Inhibition of recombinant Trypanosoma brucei N-terminal His6-tagged AdoMetDC/prozyme hetrodimer expressed in Escherichia coli BL21/DE3 cells at 180 uM at pH 7.2 by RapidFire-MS-based enzyme activity assay; method in brief: as §3
# [18] = test system: Trypanosoma brucei brucei; assay: Antitrypanosomal activity against bloodstream form Trypanosoma brucei brucei Lister 427 after 48 hrs by CellTiter-Glo assay; format: functional; conditions: Lister 427, 48 h; method in brief: as §1
# [19] = test system: Trypanosoma brucei brucei; assay: Antitrypanosomal activity against blood stream form Trypanosoma brucei brucei Lister 427 at 100 uM after 48 hrs by CellTiter-Glo assay; format: functional; method in brief: as §1
SMILES,IC50 [1] [µM],IC50 [2] [µM],Activity [3] [%],other results
Nc1nc(Cl)cc(Nc2cc(Cl)cc(Cl)c2)n1,> 180,> 180,,inhibition [4]: inactive
Cc1cc(Nc2cc(Cl)cc(Cl)c2)nc(N)n1,,3.7,,"IC50 [5]: 0.5 µM; IC50 [6]: 30 µM; Ratio IC50 (Trypanosoma brucei [7]): 60; Papp B→A at 1 h, up to 20 µM (human MDR1 (P-gp)): 13.5 ×10⁻⁶ cm/s; inhibition (Trypanosoma brucei [8]): Active; Ki [9]: 2.6 µM; inhibition [10]: 27%; inhibition [4]: Active; Stability (Liver [11]): Unstable; Stability (Liver [12]): Unstable"
Cc1cc(Nc2cc(Cl)cc(Cl)c2)ncn1,> 180,> 180,,inhibition [4]: inactive
Cc1cc(Nc2cc(Cl)cc(-c3ccccc3)c2)nc(N)n1,,3.3,,inhibition [13]: 30%
Nc1cc(Nc2cc(Cl)cc(Cl)c2)nc(N)n1,> 180,48,,IC50 [5]: 5.8 µM
Cc1cc(Nc2cc(Cl)cc(-c3cc4ccccc4o3)c2)nc(N)n1,> 63,,,inhibition (Trypanosoma brucei [14]): 23%
CC(=O)c1ccc(-c2cc(Cl)cc(Nc3cc(C)nc(N)n3)c2)cc1,> 21,,,inhibition (Trypanosoma brucei [15]): 28%
Cc1cc(Nc2cc(Br)cc(Br)c2)nc(N)n1,,1.9,,inhibition [10]: 31%; Ratio IC50 [16]: > 100
Cc1cc(Nc2ccc(F)c(F)c2)nc(N)n1,> 180,,25,inhibition (Trypanosoma brucei [17]): 33%
Cc1cc(Nc2cc(Br)cc(OCC(F)(F)F)c2)nc(N)n1,44,1.6,,Ratio IC50 [16]: 27
Nc1nccc(Nc2cc(Cl)cc(Cl)c2)n1,> 180,13,,inhibition [4]: Active
C=CCOc1cc(Br)cc(Nc2cc(C)nc(N)n2)c1,,4.5,,IC50 [18]: 4.4 µM; inhibition [10]: 28%
Cc1cc(Nc2cc(Cl)cc(-c3cncs3)c2)nc(N)n1,> 21,,,inhibition (Trypanosoma brucei [15]): 42%
Cc1cc(Nc2cc(Cl)cc(-c3ccoc3)c2)nc(N)n1,,7.4,,IC50 [18]: 7.1 µM; inhibition [10]: 30%
Cc1cc(Nc2cc(Cl)c(F)c(Cl)c2)nc(N)n1,,1.5,,Ratio IC50 [16]: > 100
Nc1nc(Nc2cc(Cl)cc(Cl)c2)cc(-c2ccccc2)n1,> 21,,,inhibition (Trypanosoma brucei [15]): 24%
Cc1cc(Nc2cc(Cl)cc(-c3ccc(F)c(Cl)c3)c2)nc(N)n1,> 180,157,,IC50 [18]: 3.2 µM

# The next lines start with results.
IC50 [1] [µM],SMILES,IC50 [2] [µM],Activity [3] [%],other results
> 180,Cc1cc(Nc2ccc(Cl)cc2Cl)nc(N)n1,> 180,28,
> 180,Cc1cc(Nc2cc(C(F)(F)F)ccc2Cl)nc(N)n1,199,28,
> 180,Cc1cc(Nc2cc(Cl)ccc2Cl)nc(N)n1,115,23,
> 180,Cc1cc(Nc2cccc(Cl)c2C)nc(N)n1,> 180,29,
> 180,Cc1cc(Nc2ccc(Cl)cc2)nc(N)n1,> 180,28,
> 180,Cc1cc(Nc2cccc(Cl)c2Cl)nc(N)n1,137,27,
> 180,Cc1cc(Nc2cc(Cl)ccc2C)nc(N)n1,> 180,28,
> 180,Cc1cc(Nc2ccc(Br)cc2F)nc(N)n1,> 180,25,
> 180,Cc1cc(Nc2cc(Cl)cc(Cl)c2O)nc(N)n1,37,,Activity [19]: 26%
